In the library only some 3.5% were active in any assay of this set; here they are far more common.
MrgX1 antagonist – blocks BAM8-22 activation of human MrgX1 receptor; Q96LB2; MRGX1-HEK293 calcium flux, Fluo-4, BAM8-22 antagonism; active compounds read low; B-score at 10 µM; 310,000 compounds, 1.3% hits; AID 588676;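 active = calcium-response B-score plate-corrected more than 3 library SD below zero, starting fluorescence within 5 deviations, no agonist response on first addition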;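 note: peak minus trough fluorescence over baseline after final BAM8-22 challenge near maximal dose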
Target sequence (Q96LB2 whole entry, looked up): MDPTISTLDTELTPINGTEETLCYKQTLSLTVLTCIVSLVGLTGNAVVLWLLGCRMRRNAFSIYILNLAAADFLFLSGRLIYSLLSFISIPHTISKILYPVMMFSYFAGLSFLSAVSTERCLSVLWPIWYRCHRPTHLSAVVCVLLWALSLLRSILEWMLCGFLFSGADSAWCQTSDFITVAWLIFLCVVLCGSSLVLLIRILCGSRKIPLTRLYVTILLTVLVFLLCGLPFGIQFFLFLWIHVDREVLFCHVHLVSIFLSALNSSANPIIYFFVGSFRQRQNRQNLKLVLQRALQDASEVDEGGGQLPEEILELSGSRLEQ
MrgX1 ag – human MrgX1 receptor agonism, primary screen; Q96LB2; MrgX1-HEK293 cells, Fluo-4 calcium fluorescence, agonist mode; active compounds read high; B-score at 10 µM; AID 588627; 310,000 compounds, 0.44% hits;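 active = calcium response B-score plate-corrected fluorescence ratio at least 3 library SD, with starting fluorescence B-score inside 5 SD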
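Test system: HEK293 cells stably expressing human MrgX1 receptor; amount: 15,000 cells per well; doses: compound delivered in addition one of three; times: overnight plating before 1 h dye loading; detection: Fluo-4 NW calcium-flux fluorescence, kinetic read; read-out basis: B-scored fluorescence response ratio; controls: positive and negative controls per plate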
RGS4 pot – potentiators or activators of RGS4. HEK293 M3R/inducible RGS4, carbachol calcium flux Fluo4; active compounds read low. B-score at 10 µM. 310,000 compounds, 0.92% hits. AID 463111;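 active = B-score of the integrated calcium signal more than 4 SD below the library mean, with starting fluorescence not abnormally high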;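 note: negative B-score means reduced calcium response which marks RGS4 activation or potentiation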
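Material: Inducible-RGS4 HEK293 cells carrying M3 receptor; also added: carbachol at ECmax as muscarinic agonist stimulus; incubation: compound preincubation 20 min at room temperature before agonist; signal: Fluo4-AM (2 µM) calcium-flux fluorescence, kinetic read; measure: integrated calcium ratio converted to B score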
RGS4 inh – inhibitors of human RGS4; P49798; HEK293 M3R/RGS4 inducible, Fluo-4 calcium flux; active compounds read high; triggered by carbachol at its EC20; B-score at 10 µM; 310,000 compounds, 0.45% hits; AID 463165;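 active = B-score, a plate-corrected calcium signal, over three deviations above library mean, with baseline fluorescence within five deviations of library mean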;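 note: RGS4 expression induced by doxycycline in cells with stable M3 receptor; B-score is computed from the integrated fluorescence ratio over baseline after carbachol; higher B-score means a larger calcium signal and so more RGS4 inhibition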
Target sequence (P49798 whole entry, looked up): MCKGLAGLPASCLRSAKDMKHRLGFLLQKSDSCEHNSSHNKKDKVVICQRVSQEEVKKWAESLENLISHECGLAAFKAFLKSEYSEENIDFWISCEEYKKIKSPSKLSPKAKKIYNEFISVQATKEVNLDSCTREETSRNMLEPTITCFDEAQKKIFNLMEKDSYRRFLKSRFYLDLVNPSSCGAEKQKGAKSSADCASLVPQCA
MrgX1 allo act – human MrgX1 positive allosteric modulation, primary screen | B-score at 10 µM | MrgX1-HEK293, Fluo-4 calcium flux, FDSS; active compounds read high | 310,000 compounds, 0.63% hits | Q96LB2 | AID 588675;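 active = plate-corrected calcium response at least 3 library SD above typical, normal starting fluorescence, not activating the receptor alone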;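 note: compound read alongside a low EC10 to EC30 dose of BAM8-22 agonist; peak minus trough fluorescence over baseline measured at the second addition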
RGS4 act valid – RGS4 activation, validation assay. HEK293 M3R/RGS4 inducible, carbachol calcium flux Fluo4. shares compounds with RGS4 pot. AID 602282. 1,100 compounds, 89% hits. inhibition, % at 10 µM;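 active = inhibition above 3 SD of the buffer control wells, cut at about 41% in these data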;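 note: signal is the integrated peak-minus-minimum Fluo4 fluorescence over baseline ratio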
M3R Ca counter – activity in cells without induced RGS4 expression | shares compounds with RGS4 pot | inhibition, % at 10 µM | 1,100 compounds, 82% hits | HEK293 M3R non-induced RGS4, Fluo4 calcium flux; after carbachol challenge at its EC90;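 active = inhibition exceeding 3 SD of buffer-only control wells, cut at about 26% in these data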;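 note: percent drop in integrated peak-minus-baseline over baseline Fluo4 ratio after carbachol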
Hits are given with their value; – = inactive; · = not tested or not shown.

SMILES | MrgX1 antagonist | MrgX1 ag | RGS4 pot | RGS4 inh | MrgX1 allo act | RGS4 act valid | M3R Ca counter
C[C@H](NC(=O)Cc1ccccc1)C(=O)N1CCC2(CC1)NCCc1[nH]cnc12 | – | – | – | – | – | · | ·
Cc1ccc(Cl)cc1N1CCN(C(=S)NCCc2ccccc2)CC1 | – | – | -12 | – | – | 94 | 67
Cc1cc(SCC(=O)c2ccccc2)n2nc(C)nc2n1 | – | – | -9 | – | – | – | –
CC(CCc1ccc(O)cc1)N1CCC(Oc2ccc(C(=O)N3CCCC3)cc2)CC1 (stereo unspecified) | – | – | – | – | – | · | ·
CCOc1ccc(-c2c(C(=O)N/N=C/c3ccoc3)nnn2-c2nonc2N)cc1 | – | – | – | – | – | · | ·
CC1CCN(CCCCOc2ccccc2-c2ccccc2)CC1 | – | – | -8.36 | – | – | 72.5 | 83.8
CC1CCN(CCCCOc2ccc(C(C)(C)C)cc2)CC1 | – | – | -9.55 | – | – | 93.0 | 60.3
CCN(CC)CCn1c(=N)n(CC(=O)c2ccc(Br)s2)c2ccccc21 | – | – | -7.76 | – | – | 58.5 | 83.8
C=CCN1C(=O)/C(=C/c2ccc(OCC(=O)O)cc2)S/C1=N/c1nccs1 | – | – | – | – | – | · | ·
CNCCCCOc1ccccc1-c1ccccc1 | – | – | -8.77 | – | – | 85.0 | 83.8
Cc1ccc(C(c2nnnn2Cc2cccs2)N2CCN(C(=O)c3ccco3)CC2)cc1 (stereo unspecified) | – | – | – | – | – | · | ·
CC[n+]1c(/C=C/N(C)c2ccccc2)oc2ccccc21 | – | – | – | – | – | · | ·
COc1ccccc1-c1coc2cc(OC(=O)N3CCOCC3)ccc2c1=O | – | – | – | – | – | · | ·
O=C1NN(c2ccc(Br)cc2)C(=O)/C1=C\c1ccc(O)cc1O | – | – | – | – | – | · | ·
CCN(CC(=O)Nc1ccc(NC(C)=O)cc1)C(=O)COc1ccc2ccccc2c1 | – | – | – | – | – | · | ·
c1ccc(OCc2ccc(CCCN3CCOCC3)cc2)cc1 | – | – | -8.06 | – | – | 57.5 | 83.8
O=C(CSc1nnc(CNC(=O)c2ccc(F)cc2)o1)NCc1ccc(F)cc1 | – | – | – | – | – | · | ·
O=C(/C=C/c1ccc(Cl)cc1)c1cccnc1 | – | – | – | – | – | · | ·
O=S(=O)(Nc1ncccn1)c1ccc(F)cc1 | – | – | – | – | – | · | ·
COc1ccc(C2=[N+](C)CCn3cccc32)c(OC)c1 | – | – | – | – | – | · | ·
COC(=O)c1ccc(CN2CCN(C3CCCC3)C(CCO)C2)cc1 (stereo unspecified) | – | – | -9.3 | – | – | 92 | 67
COc1ccc(OC)c(NC(=O)NC2CCCCCCC2)c1 | – | – | – | – | – | · | ·
O=S(=O)(NCc1ccccc1)c1ccc(NC(=S)NCc2ccco2)cc1 | – | – | – | – | – | · | ·
COc1cccc(OC)c1OCCNCC1CSc2ccccc2O1 (stereo unspecified) | – | – | -8.1 | – | – | – | –
COc1c(C(=O)Nc2ccc(Cc3ccncc3)cc2)ccc2ccccc12 | – | – | -13 | – | – | 92 | 86
c1ccc(COc2ccc(OCCCN3CCCCC3)cc2)cc1 | – | – | -7.71 | – | – | 90.0 | 62.8
Cc1ccc(C(OCC(C)(C)C[N+](C)(C)C)c2ccccc2)cc1 (stereo unspecified) | – | – | -10.9 | – | – | 88.0 | 63.3
COc1ccccc1NC(=O)c1ccccc1Oc1ccccc1 | -5.9 | – | -9.2 | – | – | 86 | 50
COc1ccc(CCC(C)N2CCC(Oc3ccc(C(=O)N4CCCC4)cc3)CC2)cc1 (stereo unspecified) | – | – | -7.6 | – | – | 84 | 44
CN1CCN(C(=O)CCN2C(=O)/C(=C/c3cccc(Br)c3)SC2=S)CC1 | – | – | – | – | – | · | ·

Assay outcomes from PubChem BioAssay.
